Assay [1] is described as follows: Her2 expression decrease, cell viability multiplex – SKBR3 breast tumor cells, AlphaScreen, ATP viability, primary screen (AID 461;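 active = Her2 level under about 52% in both replicate screens, with viability over 70% of control, limit read from the data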;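 for Her2 level: lower value means less Her2 protein in the cells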;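 for viability: percent of carrier control wells set as 100% viability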). The note with it: SKBR3 Her2 protein level, 18-24 h, measured here: SKBR3 viability, ATP luminescence, at 10 µM. For orientation: Alpha assays give light when donor and acceptor beads are brought close together.
Assay [2] addresses Receptor tyrosine-protein kinase erbB-2 (Homo sapiens) (UniProt P04626). The assay is described as above. Conditions: 18-24 h, at 10 µM, stronger effect = lower value.
A short description of assay [3]: reduced viability of SK-BR-3 breast cancer cells – cell-based, 24 h, human, pilot screen (AID 572;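 active = viability at or below 10% of carrier control in both of two separate runs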;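 note: compound exposure lasted between 18 and 24 h rather than exactly 24 h; 100% = carrier-treated control wells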). Conditions: SK-BR-3 viability, CellTiter-Glo luminescence, at 10 µM, stronger effect = lower value.
A short description of assay [4]: HUVEC growth inhibition – cell-based, human, primary screen (AID 575;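 active = viability at or below 30% in both replicate assays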;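 note: 100% = median of untreated cell wells with 0.1% DMSO on each plate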). Conditions: HUVEC proliferation, CellTiter-Glo luminescence, 72 h; at 10 µM; stronger effect = lower value. In a few lines: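 Assay system: Primary human umbilical vein endothelial cells | Quantity: 1250 cells per well | Medium: Supplemented EBM, 2% fetal bovine serum | Detection: CellTiter-Glo luminescence measuring cellular ATP | Read-out: % viability vs DMSO wells | Plate: Collagen-coated 384-well format | Times: 72 h exposure, 37 °C, 5% CO2, 30 min RT equilibration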
(In general: In ATP-based viability assays light output follows the ATP content of the culture.)

A short description of assay [5]: H69AR cell proliferation blockers – human, duplicate replicates, primary screen (AID 580;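 active = viability at or under a set limit in both replicates, limit being median viability minus 3 SD, cut at about 48% in these data, passing the limit was not always enough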;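 note: 100% = mean luminescence of untreated wells and 0% = no signal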). The note with it: H69AR lung tumor cells viability, ATP luminescence, 72 h; at 10 µM; stronger effect = lower value.
A short description of assay [6]: MRP1 drug-resistance reversers in H69AR cells – cell-based, doxorubicin co-treatment, pilot screen (AID 601;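 active = viability loss from added drug above about 55%, and viability with drug at most 40%, in both replicates, limit read from the data, passing the limit was not always enough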). The note with it: CellTiter-Glo, 72 h, at 10 µM; for differential viability (reversal): stronger effect = higher value.
Assay [7] can be described thus: yeast transport mutant growth inhibition pilot in 384-well plates, post-Golgi transport modulator project (AID 636; in the data active = inhibition above about 31%). Conditions: absorbance 615 nm, about 18 h, stronger effect = higher value.
A short description of assay [8]: growth suppression of yeast trafficking mutant, preliminary HTS, modulators of trafficking downstream of Golgi apparatus project, 1536-format plate, OD 615 nm (AID 637). Conditions: yeast transport mutant growth, absorbance 615 nm, 18 h; stronger effect = higher value.
[9] abbreviates: H69AR cells + 2 uM doxorubicin, measured here: viability with 2 uM doxorubicin, stronger effect = lower value.
[10] abbreviates: H69AR cells, compound alone cytotoxicity.

Active and inactive are the calls of the source. Cut-off read from the data, not from the text of the source, unless noted: active = inhibition above about 30%; inactive = the rest.

Chain of Receptor tyrosine-protein kinase erbB-2 (Homo sapiens) (P04626 whole entry, looked up): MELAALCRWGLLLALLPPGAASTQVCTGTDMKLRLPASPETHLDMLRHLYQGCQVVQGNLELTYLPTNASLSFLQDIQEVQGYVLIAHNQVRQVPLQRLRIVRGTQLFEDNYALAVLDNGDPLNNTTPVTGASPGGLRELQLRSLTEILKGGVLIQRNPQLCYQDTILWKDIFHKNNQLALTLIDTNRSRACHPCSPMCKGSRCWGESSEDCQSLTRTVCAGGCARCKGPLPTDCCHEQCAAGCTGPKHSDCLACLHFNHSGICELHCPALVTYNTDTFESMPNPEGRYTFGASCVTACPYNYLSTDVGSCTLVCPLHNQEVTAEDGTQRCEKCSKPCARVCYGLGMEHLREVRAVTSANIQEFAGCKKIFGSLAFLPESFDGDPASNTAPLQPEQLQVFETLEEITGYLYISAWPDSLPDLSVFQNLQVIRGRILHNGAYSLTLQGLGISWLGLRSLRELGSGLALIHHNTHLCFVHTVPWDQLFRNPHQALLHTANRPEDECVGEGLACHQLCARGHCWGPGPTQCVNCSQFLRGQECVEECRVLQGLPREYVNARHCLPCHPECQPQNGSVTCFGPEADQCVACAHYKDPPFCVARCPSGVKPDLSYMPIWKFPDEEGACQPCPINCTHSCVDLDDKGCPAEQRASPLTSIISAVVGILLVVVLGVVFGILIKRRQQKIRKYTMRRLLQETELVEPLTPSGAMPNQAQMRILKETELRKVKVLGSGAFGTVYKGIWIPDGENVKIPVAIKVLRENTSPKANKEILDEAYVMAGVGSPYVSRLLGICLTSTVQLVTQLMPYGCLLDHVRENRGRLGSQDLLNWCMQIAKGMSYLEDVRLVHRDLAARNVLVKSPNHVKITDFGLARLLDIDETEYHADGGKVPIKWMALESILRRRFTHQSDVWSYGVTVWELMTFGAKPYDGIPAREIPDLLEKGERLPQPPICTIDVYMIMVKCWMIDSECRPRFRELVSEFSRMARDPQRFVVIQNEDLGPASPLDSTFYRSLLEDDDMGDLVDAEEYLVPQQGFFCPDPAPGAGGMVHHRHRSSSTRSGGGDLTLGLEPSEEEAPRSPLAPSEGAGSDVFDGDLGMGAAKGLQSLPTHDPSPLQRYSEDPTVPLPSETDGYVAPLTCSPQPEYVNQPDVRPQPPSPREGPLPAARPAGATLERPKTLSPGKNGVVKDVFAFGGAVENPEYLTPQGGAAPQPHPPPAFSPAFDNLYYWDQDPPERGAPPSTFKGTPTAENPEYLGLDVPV

Consider `O=C1CN(Cc2ccccc2)C(=NCc2ccco2)S1`, for which the viability – broadly, a read-out of living cells in per cent, often relative to untreated cells – is 97% in assay [1]; 97% (inactive) in assay [3]; 97.7% (inactive) in assay [4]; 86.7% (inactive) in assay [5]; 81.8% in assay [6] (setting [9]); 86.7% in assay [6] (setting [10]). Moreover, the Her2 level in assay [2] is 74% (inactive). Further, in assay [6] (H69AR cells + 2 uM doxorubicin), the differential viability (reversal) is 4.9% (inactive). In addition, the inhibition (in general, the change of the read-out against control, counted positive when it falls) in assay [7] is -6.49% (inactive); in assay [8], 2.95% (inactive).

With `O=C(C1CCCN(S(=O)(=O)c2cccs2)C1)N1CCc2ccccc2C1` (stereo not given), the viability in assay [1] is 83%; in assay [3] it was 83% (inactive); in assay [4] it was 83.4% (inactive); in assay [5], 85.3% (inactive); in assay [6] (setting [9]) it was 91.7%; in assay [6] (setting [10]) it was 85.3%. The Her2 level in assay [2] is 75.5% (inactive). The differential viability (reversal) in assay [6] (H69AR cells + 2 uM doxorubicin) is -6.37% (inactive). In addition, the inhibition in assay [7] is -4% (inactive); in assay [8], 3.28% (inactive).

Consider `CSc1ccc(S(=O)(=O)Nc2cccc(F)c2)cc1`, for which the viability is 96% in assay [1]; 96% (inactive) in assay [3]; 97.7% (inactive) in assay [4]; 97.3% (inactive) in assay [5]; 97.6% in assay [6] (setting [9]); 97.3% in assay [6] (setting [10]). The Her2 level in assay [2] was 76% (inactive). In addition, the differential viability (reversal) in assay [6] (H69AR cells + 2 uM doxorubicin) was -0.325% (inactive). In addition, the inhibition is -5.26% (inactive) in assay [7] and -5.33% (inactive) in assay [8].

For `O=S(c1ccsc1)c1ccsc1`, the viability in assay [1] is 116%; in assay [3], 116% (inactive); in assay [4], 104% (inactive); in assay [5], 88.7% (inactive); in assay [6] (setting [9]), 93.2%; in assay [6] (setting [10]), 88.7%. Further, in assay [2], the Her2 level was 87% (inactive). In addition, the differential viability (reversal) in assay [6] (H69AR cells + 2 uM doxorubicin) is -4.55% (inactive). Further, the inhibition was 1.6% (inactive) in assay [7] and 1.29% (inactive) in assay [8].

`O=C1CC(N2CCOCC2)C(=O)N1c1ccccc1Cl` (stereo not given): the viability is 103% in assay [1]; 103% (inactive) in assay [3]; 87.2% (inactive) in assay [4]; 104% (inactive) in assay [5]; 96.6% in assay [6] (setting [9]); 104% in assay [6] (setting [10]). The Her2 level in assay [2] was 87.5% (inactive). The differential viability (reversal) in assay [6] (H69AR cells + 2 uM doxorubicin) was 7.5% (inactive). For the same molecule, the inhibition was -6.4% (inactive) in assay [7] and -5.24% (inactive) in assay [8].

Take `C=CCNC(=O)CN(c1cccc(Br)c1)S(C)(=O)=O`: the viability was 96% in assay [1]; 96% (inactive) in assay [3]; 94.6% (inactive) in assay [4]; 102% (inactive) in assay [5]; 91.3% in assay [6] (setting [9]); 102% in assay [6] (setting [10]). The Her2 level in assay [2] is 106% (inactive). Further, the differential viability (reversal) in assay [6] (H69AR cells + 2 uM doxorubicin) was 10.9% (inactive). Also, the inhibition in assay [7] was -5.6% (inactive); in assay [8] it was 0.16% (inactive).

Turning to `COc1ccc2cc(CN(CCO)C(=O)c3ccccc3F)c(=O)[nH]c2c1`, the viability in assay [1] was 106%; in assay [3], 106% (inactive); in assay [4] it was 96.9% (inactive); in assay [5], 95.3% (inactive); in assay [6] (setting [9]) it was 86.7%; in assay [6] (setting [10]) it was 95.3%. The Her2 level in assay [2] was 126% (inactive). The differential viability (reversal) in assay [6] (H69AR cells + 2 uM doxorubicin) is 8.58% (inactive). In addition, the inhibition in assay [7] is 2.86% (inactive); in assay [8], -8.33% (inactive).

Turning to `CCOc1cc(C(=O)N2CCN(c3ccccc3)CC2)cc(OCC)c1OCC`, the viability was 98.5% in assay [1]; 98.5% (inactive) in assay [3]; 90.1% (inactive) in assay [4]; 97.2% (inactive) in assay [5]; 94% in assay [6] (setting [9]); 97.2% in assay [6] (setting [10]). Further, in assay [2], the Her2 level was 97% (inactive). Further, the differential viability (reversal) in assay [6] (H69AR cells + 2 uM doxorubicin) was 3.12% (inactive). Also, the values for the inhibition in assay [7] and in assay [8] were -4.93% (inactive) and -5.32% (inactive), respectively.

For the molecule `CCOc1ccc2cc(C#N)c(SCC(=O)N3CCCC3)nc2c1`, the viability in assay [1] is 71.5%; in assay [3], 71.5% (inactive); in assay [4] it was 85.3% (inactive); in assay [5] it was 87.3% (inactive); in assay [6] (setting [9]) it was 75.8%; in assay [6] (setting [10]), 87.3%. Moreover, the Her2 level in assay [2] was 112% (inactive). The differential viability (reversal) in assay [6] (H69AR cells + 2 uM doxorubicin) was 11.5% (inactive). Besides, the inhibition was 6.45% (inactive) in assay [7] and -3.64% (inactive) in assay [8].

On to `COc1ccccc1C1/C(=C(\O)c2c(C)nc3c(C)cccn23)C(=O)C(=O)N1CCCN(C)C` (stereo not given), for which the viability in assay [1] is 102%; in assay [3] it was 102% (inactive); in assay [4], 85.3% (inactive); in assay [5] it was 102% (inactive); in assay [6] (setting [9]), 89.2%; in assay [6] (setting [10]) it was 102%. Moreover, the Her2 level in assay [2] is 79.5% (inactive). Moreover, the differential viability (reversal) in assay [6] (H69AR cells + 2 uM doxorubicin) is 12.5% (inactive). Also, the inhibition in assay [7] is -7.43% (inactive); in assay [8] it was 5.67% (inactive).

For `CCOC(=O)C1CCN(C(c2cc3cc(C)cc(C)c3[nH]c2=O)c2nnnn2C2CCCCC2)CC1` (stereo not given), the viability was 69.5% in assay [1]; 69.5% (inactive) in assay [3]; 57.3% (inactive) in assay [4]; 62.8% (inactive) in assay [5]; 57.2% in assay [6] (setting [9]); 62.8% in assay [6] (setting [10]). Also, the Her2 level in assay [2] was 80% (inactive). In addition, the differential viability (reversal) in assay [6] (H69AR cells + 2 uM doxorubicin) is 5.56% (inactive). Further, the results for the inhibition in assay [7] and in assay [8] were -2.6% (inactive) and 2.38% (inactive), respectively.

On to `O=C(CN1C(=O)CSC1=O)Nc1ccc(N2CCOCC2)cc1`, for which the viability in assay [1] is 96.5%; in assay [3] it was 96.5% (inactive); in assay [4], 88.1% (inactive); in assay [5] it was 101% (inactive); in assay [6] (setting [9]), 94.7%; in assay [6] (setting [10]) it was 101%. Moreover, the Her2 level in assay [2] was 122% (inactive). Moreover, the differential viability (reversal) in assay [6] (H69AR cells + 2 uM doxorubicin) was 5.88% (inactive). The inhibition in assay [7] was 1.07% (inactive); in assay [8], 16.4% (inactive).

As to `CCC(=O)N1CCc2cc(S(=O)(=O)CCC(=O)Nc3ccc(F)c(F)c3)ccc21`, the viability in assay [1] was 104%; in assay [3] it was 104% (inactive); in assay [4] it was 97.3% (inactive); in assay [5] it was 92.3% (inactive); in assay [6] (setting [9]), 82.1%; in assay [6] (setting [10]), 92.3%. In addition, the Her2 level in assay [2] was 160% (inactive). Further, in assay [6] (H69AR cells + 2 uM doxorubicin), the differential viability (reversal) was 10.2% (inactive). The inhibition in assay [7] was 0.13% (inactive); in assay [8] it was -6% (inactive).

Source of the values: PubChem BioAssay.
